# Bioassay records: PubChem BioAssay, several laboratories
# GASC-1 inh = inhibitors of human GASC-1 (JMJD2C) demethylase; GST-JMJD2C(1-420) H3K9me3 demethylation, DELFIA europium; inhibition, % at 2.35 µM; 330,000 compounds, 0.069% hits; AID 2099;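 active means more than half of a compound's replicate wells show inhibition beyond 50%, single wells judged on their own value; inconclusive means some, but no more than half, of replicates pass 50% inhibition; inactive means no replicate passes 50% inhibition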;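 further: signal counts dimethyl H3K9 product captured on neutravidin plate; 0% = median of DMSO wells and 100% = 0.3 times that DMSO median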
# DSG3 Ab inh = blocks pemphigus antibody binding to human desmoglein-3 | P32926 | DSG3-coupled beads, scFv-anti-DSG3-GFP binding, flow cytometry; stronger effect = lower value | binding (percent of control), % at 10 µM | 310,000 compounds, 0.48% hits;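 active means binding more than 3 SD below its plate's average and above zero; inconclusive means below that plate limit but binding exactly zero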
# Arr AP2 block = blocks beta-arrestin peptide binding to AP2 adaptin; 340,000 compounds, 0.31% hits; inhibition, % at 10 µM; AID 504490; FITC-arrestin peptide / GST-AP2 beads, flow cytometry; AP2 beta2 appendage carries R879A mutation;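 active means inhibition above a set limit, near 3 SD of compounds lacking own fluorescence, cut at about 54% in these data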;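 further: plate controls were DMSO wells for no effect and 5 µM unlabelled arrestin peptide for full effect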
#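 System: GST-AP2 R879A glutathione beads | Also added: FITC-arrestin peptide, 50 nM | Times: 12 min plus 1 h, RT | Signal: Bead flow cytometry, FITC channel | Buffer or medium: PBS with 0.05% Tween 20 and 0.1% BSA | Read-out basis: Percent drop in bead-associated FITC signal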
# T cell HTS = modulates CD8 T cell binding to vesicles | 2C CD8+ T cell-vesicle binding, flow cytometry; stronger effect = lower value | response (vesicle binding), % at 7 µM | 330,000 compounds, 0.068% hits;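 active means response, share of CD8 T cells binding vesicles, and their 90th percentile fluorescence all below set limits, cut at about 80% in these data, passing the limit was not always enough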;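 further: values below 100% mean blocked vesicle binding to the CD8+ T cells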
#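 Assay system: 2C TCR transgenic mouse naive CD8+ T cells, MACS-purified | Read-out: CD8+ gate FL2 mean fluorescence as % of same-row positive control | Signal: High-throughput flow cytometry with anti-B7-1 and anti-CD8 staining | Timing: Binding step 1.5 h, 37 °C, antibody labelling 20 min, ice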
# HDAC3 inhib = blocks human histone deacetylase 3; inhibition, % at 8.3 µM; AID 2718; 320,000 compounds, 0.15% hits; O15379; recombinant HDAC3, fluorogenic peptide/trypsin coupled, fluorescence; in the data active means inhibition above about 26%, passing the limit was not always enough; inconclusive means no clear call, values can overlap the other calls
# LANA-H2B inh = blocks KSHV LANA binding to histone H2A/H2B. inhibition, % (concentration not given with the values). cell-free LANA-H2A/H2B peptide, fluorescence polarization. AID 2629. Q9QR71. 320,000 compounds, 0.6% hits; in the data active means inhibition mostly above about 10%, no sharp cut-off; inactive means mostly below about 6.7%
# Arr AP2 CP1 = human beta-arrestin and AP2 interaction inhibition, cherry pick | shares compounds with Arr AP2 block | GST-AP2 beads, FITC arrestin peptide binding, flow cytometry; GST-fused beta2-adaptin appendage, R879A mutant | 1,300 compounds, 2% hits | AID 504908 | inhibition, % at 10 µM;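 active means inhibition above a set limit, roughly 3 SD of non-fluorescent compound noise, cut at about 38% in these data; inactive means inhibition at or below that limit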;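 further: loss of bead fluorescence from 50 nM FITC arrestin peptide bound to appendage; 0% = negative control wells and 100% = excess unlabelled arrestin peptide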
# GST-FITC bead = counter-screen for beta-arrestin AP2 inhibitors: GST-GSH bead binding; GST-fluorescein binding to GSH beads, fluorescence; inhibition, % at 10 µM; 1,300 compounds, 2% hits; shares compounds with Arr AP2 block;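 active means inhibition above 50%, about 3 SD of the inhibition seen with non-fluorescent compounds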;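 further: fluorescein maleimide labelled GST captured on 4 micron glutathione beads; higher means more loss of bead fluorescence from quenching or blocked binding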
# * marks the source's active call; other numbers are inactive results; ? = inconclusive; · = no result shown. Shown are actives, neighbours in structure and some others; about 1.6% of the full set was active somewhere.
SMILES,GASC-1 inh,DSG3 Ab inh,Arr AP2 block,T cell HTS,HDAC3 inhib,LANA-H2B inh,Arr AP2 CP1,GST-FITC bead
COc1ccccc1N(C)S(=O)(=O)c1ccc(Cl)c(C(=O)NCC2(N(C)C)CCCCC2)c1,3.4,102.9,-1.9,194.3,-5.8,-3.0,6.1,1.8
CC(C)CCNC(=O)CCC(=O)NNc1nc2ccccc2c2nc(-c3ccccc3)nn12,-9.5,95.4,62.5*,310.0,2.6,1.8,-1.6,2.5
CC(C#N)N1CCN(S(=O)(=O)c2ccc3c(c2)CCC3)CC1 (stereo not drawn),-6.2,104.3,-1.6,208.1,-1.0,0.4,·,·
CCOc1ccc(CN2CCN(Cc3cc4ccccc4o3)CC2CCO)cc1 (stereo not drawn),-7.3,114.7,65.5*,216.6,-2.6,-3.1,5.4,2.5
O=C(Cn1c(=O)[nH]c2ccccc2c1=O)Nc1ccc2c(c1)OCCO2,6.1,129.4,6.4,62.5,4.3,-2.8,-2.0,-9.7
CC1(C)COC(c2ccc3c(c2)OCO3)OC1,·,93.8,-2.3,·,·,·,·,·
CCCCCOc1ccc(NC(=O)CSc2cccc3cccnc23)cc1,0.1,104.4,107.0*,111.1,-28.7,2.5,3.7,-4.4
CC1CN(C(=O)c2ccc(NS(=O)(=O)c3ccc(F)c(F)c3)cc2)CC(C)O1 (stereo not drawn),5.4,75.7,56.2*,244.9,-4.1,0.9,-1.0,-11.4
CC(C)N(CC(O)COc1ccc(CC(N)=O)cc1)CC(O)COc1ccc(CC(N)=O)cc1 (stereo not drawn),6.2,100.2,13.0,566.5,2.9,1.5,·,·
CCOc1ccc(/C=C/C(=O)NCCc2ccc(OC)c(OC)c2)cc1,2.5,105.8,56.5*,280.3,2.5,3.2,-12.2,-7.8
O=C(c1cc(Br)c[nH]1)N1CCSCC1,10.1,95.3,-3.5,232.5,1.5,-2.3,·,·
CCn1c(C)cc(C(=O)COC(=O)CNC(=O)c2ccco2)c1C,·,99.7,·,·,·,·,·,·
COc1ccc(/C=C/C(=O)OCC(=O)NC2CC2)c(OC)c1,5.3,97.0,-0.4,439.6,1.1,0.7,·,·
Cc1cc(NC(=O)c2cc(-c3ccc(C)s3)nc3ccccc23)no1,-0.4,79.7,103.4*,473.9,-3.4,4.3,22.2,38.3
COc1ccc(OC)c(CN2CCN(C(=O)CCC(=O)c3cccs3)CC2)c1,-1.7,101.3,55.2*,402.4,3.8,1.5,0.4,0.0
COC(=O)c1ccc(CNC(=O)COC(=O)/C=C/c2cc(OC)c(OC)c(OC)c2)cc1,-4.2,60.8*,-5.3,263.4,-1.8,4.1,·,·
CCOc1ccc(-n2cc(C(=O)N3CCC(C)CC3)c3cc(OC)c(OC)cc3c2=O)cc1,-3.7,87.9,56.3*,658.6,4.9,-2.6,-14.9,-14.2
NS(=O)(=O)c1ccc(CCNS(=O)(=O)c2cccc3nsnc23)cc1,-15.9,·,61.5*,165.4,4.3,-2.3,-7.5,-4.7
CC(C)(C)S(=O)(=O)/C(C#N)=N/Nc1ccc(Cl)cc1,-1.0,101.2,57.0*,428.2,4.2,-0.7,-3.7,-2.1
Cc1nc(OCC(=O)c2ccc(Cl)cc2)c(C#N)c2c1COC(C)(C)C2,-2.2,105.6,90.5*,417.1,4.7,3.2,3.4,-3.0
O=C(Nc1ccccc1[N+](=O)[O-])C1COc2ccccc2O1 (stereo not drawn),10.0,95.5,55.8*,232.1,-2.5,2.4,0.1,-5.8
CCC(=O)c1cc2c(C)cc(=O)oc2c(C)c1OC(C)=O,7.8,99.6,22.5,140.7,0.1,3.9,·,·
O=C(NCCc1ccc(F)cc1)C1CCN(C(=O)Nc2ccccc2)CC1,4.8,100.9,4.7,294.2,-3.8,-12.7,·,·
CC(NC(=O)COC(=O)CN1C(=O)C2CCCCC2C1=O)c1ccccc1 (stereo not drawn),0.0,117.3,-8.2,220.5,3.4,-3.4,·,·
CN(C)S(=O)(=O)c1ccc(Cl)c(NC(=O)COC(=O)CN2C(=O)NC(C)(C)C2=O)c1,2.6,96.5,29.9,586.1,-1.4,-5.1,·,·
